Shown are actives, neighbours in structure and some others; about 2% of the full set was active somewhere.
EBNA-1 inhibitor: blocks EBNA-1 binding to DNA; EBNA-1 DNA binding, fluorescence polarization; inhibition, % at 14.8 µM; 0.34% of 300,000 active; in the data active = inhibition above about 28%
NS3 helicase inh: blocks Hepatitis C virus NS3 helicase unwinding; AID 1800; 0.56% of 290,000 active; inhibition, % at 10.9 µM; NS3 helicase DNA unwinding, Cy5 molecular beacon fluorescence;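 active = inhibition above the mean of all tested compounds plus 3 SD, set per campaign, cut at about 35% in these data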
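Test system: hepatitis C virus NS3 helicase domain fragment enzyme. Also added: annealed dual-labelled DNA beacon duplex, ATP-started. Timing: 60 min unwinding reaction at 25 °C after ATP addition. Technique: Cy5 fluorescence. Measure: % inhibition of unwinding.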
ZTA counter: blocks Epstein-Barr virus ZTA, an EBNA-1 counter-screen; inhibition, % at 11 µM; P03206; ZTA-DNA binding, fluorescence polarization; 0.15% of 320,000 active; in the data active = inhibition above about 33%
Target sequence (P03206 whole entry, looked up): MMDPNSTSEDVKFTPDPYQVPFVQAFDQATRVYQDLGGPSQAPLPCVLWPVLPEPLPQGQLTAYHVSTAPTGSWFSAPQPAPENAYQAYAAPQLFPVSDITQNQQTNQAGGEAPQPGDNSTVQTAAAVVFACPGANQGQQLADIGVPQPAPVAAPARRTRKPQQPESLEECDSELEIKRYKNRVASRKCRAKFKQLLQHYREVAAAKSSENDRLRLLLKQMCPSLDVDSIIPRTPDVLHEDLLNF
GPR7 antag: human neuropeptides B/W receptor 1 antagonism; P48145; GPR7-expressing cells, fluorescence antagonist assay; inhibition, % at 4.4 µM; 1.1% of 290,000 active; AID 1861; in the data active = inhibition above about 16%, passing the limit was not always enough;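 note: cells stimulated with the agonist NPW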
Target sequence (P48145 whole entry, looked up): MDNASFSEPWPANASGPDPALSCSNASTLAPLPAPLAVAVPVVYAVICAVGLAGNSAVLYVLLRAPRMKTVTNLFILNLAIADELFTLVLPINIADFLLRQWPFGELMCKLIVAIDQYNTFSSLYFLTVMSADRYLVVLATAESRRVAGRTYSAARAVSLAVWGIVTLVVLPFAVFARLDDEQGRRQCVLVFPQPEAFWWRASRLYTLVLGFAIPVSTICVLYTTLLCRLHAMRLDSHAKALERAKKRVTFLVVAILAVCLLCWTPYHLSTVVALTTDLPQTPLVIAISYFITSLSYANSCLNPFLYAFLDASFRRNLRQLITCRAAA
FID counter: displaces DNA intercalator in HCV helicase counter-screen; DNA fluorescent intercalator displacement, fluorescence; inhibition, % at 7.9 µM; 0.17% of 290,000 active; AID 1845; in the data active = inhibition above about 37%;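 note: higher means more ethidium bromide displaced from hairpin DNA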
A number is an active result; ! = not active in a repeat.

`Cc1ccc(N2CC(C(=O)Nc3nnc(SCC(=O)Nc4nc(C)cs4)s3)CC2=O)cc1` (stereo unspecified) gave EBNA-1 inhibitor 31.0, NS3 helicase inh inactive, ZTA counter inactive, GPR7 antag inactive and FID counter inactive.
Screening N#Cc1ccc(C(=O)Nc2cc(C3CC3)nn2-c2ccccc2)cc1 returned EBNA-1 inhibitor inactive and ZTA counter inactive.
O=C(NCc1ccc(Cl)cc1)c1ccccc1CCc1ccccc1 was read as EBNA-1 inhibitor 31.0, NS3 helicase inh inactive, ZTA counter inactive, GPR7 antag inactive and FID counter inactive.
c1cc2c3c(cccc3c1)C(N1CCCCCC1)=N2 was read as EBNA-1 inhibitor inactive, NS3 helicase inh inactive, ZTA counter inactive, GPR7 antag 32.3 and FID counter inactive.
CC1=NN(c2ccccc2)C(=O)/C1=C/c1c(O)n(-c2ccc(F)c(Cl)c2)[nH]c1=O was read as EBNA-1 inhibitor inactive, NS3 helicase inh inactive, ZTA counter inactive, GPR7 antag inactive and FID counter 41.
Screening CCCCn1c(N)c(N(CC)C(=O)C2=COCCO2)c(=O)[nH]c1=O returned EBNA-1 inhibitor inactive and ZTA counter inactive.
For CCCn1cc(SCC(=O)Nc2nnc(C)s2)c2ccccc21 the results were EBNA-1 inhibitor inactive, NS3 helicase inh inactive, ZTA counter inactive, GPR7 antag inactive and FID counter inactive.
`CC(=O)c1ccc(OCc2cc(C(=O)NCCn3nc(C)cc3C)no2)cc1` gave EBNA-1 inhibitor inactive, NS3 helicase inh inactive, ZTA counter inactive, GPR7 antag inactive and FID counter inactive.
Screening c1csc(-c2nc(NCCCN3CCOCC3)c3ccccc3n2)c1 returned EBNA-1 inhibitor inactive, NS3 helicase inh inactive, ZTA counter inactive, GPR7 antag inactive and FID counter 61.
For Cc1ccc(-c2nc(CS(=O)(=O)CC(=O)NCCCN(Cc3ccccc3)C(C)C)c(C)o2)cc1 the results were EBNA-1 inhibitor inactive, NS3 helicase inh inactive, ZTA counter inactive, GPR7 antag inactive and FID counter 37.
For C#CCOCCOCCOCCNc1nc(N2CCN(C(=O)CCCCCCCCCCNC(=O)[C@H](CCCCN)n3cc(C[C@@H](C)CC)nn3)CC2)nc(N2CCN(C(=O)CCCCCCCCCCNC(=O)[C@H](CCCN=C(N)N)n3cc(C[C@@H](C)CC)nn3)CC2)n1 the results were EBNA-1 inhibitor inactive and ZTA counter 70.
For Cc1ccc(C(C)C)c(OCc2nn(CC(=O)c3ccc(Cl)cc3)c3[n+]2CCCCC3)c1 the results were EBNA-1 inhibitor inactive, NS3 helicase inh inactive, ZTA counter inactive, GPR7 antag 37.7 and FID counter inactive.
`COc1ccc(/C=C/C(=O)NC(=S)Nc2ccc(S(=O)(=O)N=C(N)N)cc2)cc1OC` gave EBNA-1 inhibitor 58, NS3 helicase inh inactive, ZTA counter 40, GPR7 antag inactive and FID counter inactive.
O=C1C(Cl)=C(Nc2ccc(O)cc2)C(=O)c2ccccc21 was read as EBNA-1 inhibitor inactive, NS3 helicase inh inactive, ZTA counter inactive, GPR7 antag 38 and FID counter inactive.
For Cc1csc(NC(=O)CSc2nnc(NC(=O)C3CC(=O)N(c4ccccc4)C3)s2)n1 (stereo unspecified) the results were EBNA-1 inhibitor inactive, NS3 helicase inh inactive, ZTA counter inactive, GPR7 antag inactive and FID counter inactive.
Screening COc1ccc(CNCCC(c2ccccc2)c2ccc(OC(C)C)cc2)cc1OC (stereo unspecified) returned EBNA-1 inhibitor inactive, NS3 helicase inh inactive, ZTA counter inactive, GPR7 antag inactive and FID counter inactive.
For CCCN(CC(=O)Nc1ccccc1C)C(=O)c1ccc(N2CCCCC2)c([N+](=O)[O-])c1 the results were EBNA-1 inhibitor inactive and ZTA counter inactive.
For CN(C)CCCNc1nc(-c2ccccc2)nc2ccccc12 the results were EBNA-1 inhibitor inactive, NS3 helicase inh inactive, ZTA counter inactive, GPR7 antag inactive and FID counter 58.
`Cc1cc(Oc2ccc(Br)cc2)nc(SCC(=O)c2ccccc2)n1` gave EBNA-1 inhibitor inactive, NS3 helicase inh inactive, ZTA counter inactive, GPR7 antag inactive and FID counter inactive.
`O=C(Nc1cc2c3c(c1)CC(=O)N3CCC2)C1CCCCC1` gave EBNA-1 inhibitor inactive and ZTA counter inactive.
`Cc1ccc(-c2nc(NCCN3CCOCC3)c3ccccc3n2)cc1` gave EBNA-1 inhibitor inactive, NS3 helicase inh inactive, ZTA counter inactive, GPR7 antag inactive and FID counter 46.
Cc1ccc(C)n1-c1ccc(C(=O)O)cc1 was read as EBNA-1 inhibitor inactive, NS3 helicase inh inactive, ZTA counter 50, GPR7 antag inactive and FID counter inactive.
Screening Cc1cc(C(=O)OCC(=O)N2CC(C)OC(C)C2)c(C)n1-c1ccccc1 (stereo unspecified) returned ZTA counter inactive.
For CCC(=O)N(CCC1(C(C)C)CCOC(C)(C)C1)Cc1ccco1 (stereo unspecified) the results were EBNA-1 inhibitor inactive, NS3 helicase inh inactive, ZTA counter inactive, GPR7 antag inactive and FID counter inactive.
CCNc1c2c3c(cccc3n(C)c1=O)C(=O)c1ccccc1-2 was read as EBNA-1 inhibitor inactive, NS3 helicase inh inactive, ZTA counter inactive, GPR7 antag inactive and FID counter inactive.
For COc1ccccc1-n1c(-c2ccccc2)c[nH]c1=S the results were NS3 helicase inh inactive, GPR7 antag inactive and FID counter inactive.
Screening COc1cccc(NC(=O)c2cccc(C(=O)Nc3cccc(OC)c3)n2)c1 returned EBNA-1 inhibitor inactive, NS3 helicase inh inactive, ZTA counter inactive, GPR7 antag inactive and FID counter inactive.
Screening COc1ccccc1C(=O)Nc1ccnn1C1CCN(C/C=C/c2ccc(F)cc2)CC1 returned EBNA-1 inhibitor inactive, NS3 helicase inh inactive, ZTA counter inactive, GPR7 antag inactive and FID counter inactive.
CC(=O)N(CCC(c1ccccc1)c1ccco1)Cc1cccs1 (stereo unspecified) was read as EBNA-1 inhibitor inactive, NS3 helicase inh inactive, ZTA counter inactive, GPR7 antag inactive and FID counter inactive.
COc1ccc(OC)c(S(=O)(=O)Nc2ccccc2SC)c1 was read as EBNA-1 inhibitor inactive, NS3 helicase inh inactive, ZTA counter inactive, GPR7 antag 14 and FID counter inactive.
For Cc1ccc(C(=O)NCCn2cc(SCC(=O)Nc3nnc(C)s3)c3ccccc32)cc1 the results were EBNA-1 inhibitor inactive, NS3 helicase inh inactive, ZTA counter inactive, GPR7 antag 19 and FID counter inactive.
For Cc1nn(-c2ccccc2)c(C)c1NC(=O)COC(=O)c1ccccc1OC(F)F the results were EBNA-1 inhibitor inactive, NS3 helicase inh inactive, ZTA counter inactive, GPR7 antag inactive and FID counter inactive.
For COc1ccc(-n2c(=O)cc(N3CCN(Cc4ccccc4)CC3)[nH]c2=O)cc1 the results were EBNA-1 inhibitor inactive, NS3 helicase inh inactive, ZTA counter inactive, GPR7 antag 18 and FID counter inactive.
c1ccc(-c2cc(NCCN3CCCCC3)c3ccccc3n2)cc1 was read as EBNA-1 inhibitor inactive, NS3 helicase inh inactive, ZTA counter inactive, GPR7 antag inactive and FID counter 74.
